Data on 15 compounds can be found in ChEMBL document CHEMBL1146096, “Slow-binding human serine racemase inhibitors from high-throughput screening of combinatorial libraries” (J Med Chem, 2006).

Where a SMILES comes first, the peptide text is derived from it. [ ]: non-standard residue; d: D form. The star is where a group is joined. Phe(4-CN) = N#Cc1ccc(C[C@H](N)C(=O)O)cc1; Hydrocinnamoyl = O=C(CCc1ccccc1)*; hPhe = N[C@@H](CCc1ccccc1)C(=O)O; 2Thi = N[C@@H](Cc1cccs1)C(=O)O; Orn = NCCC[C@H](N)C(=O)O

The first assay concerns the target T1, Serine racemase (Homo sapiens) (UniProt Q9GZT4).
T1 sequence (whole entry): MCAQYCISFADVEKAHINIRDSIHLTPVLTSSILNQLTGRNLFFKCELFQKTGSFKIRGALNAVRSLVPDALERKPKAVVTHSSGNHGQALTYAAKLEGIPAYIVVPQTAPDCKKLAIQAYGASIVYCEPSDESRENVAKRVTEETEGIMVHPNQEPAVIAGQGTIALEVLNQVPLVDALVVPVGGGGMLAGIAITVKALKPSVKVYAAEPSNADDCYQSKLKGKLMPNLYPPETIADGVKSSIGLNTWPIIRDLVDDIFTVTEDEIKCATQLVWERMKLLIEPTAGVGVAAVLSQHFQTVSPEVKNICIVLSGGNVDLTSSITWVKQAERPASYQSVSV
As to the kind of experiment: Inhibition of human serine racemase at 2 mM. The procedure, abridged:
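Recombinant His-tagged hSR (E. coli, Ni-NTA). Inhibitor tested at 2 mM in a DAAO/LDH-coupled assay of total racemization plus elimination, with the NADH decrease followed at 340 nm. Buffer: 200 mM TEA·HCl, 150 mM KCl, 50 µM PLP, 5 mM MgCl2, 2.5 mM ATP, 10 mM DTT. L-serine substrate. Reported as percent decrease in activity.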
A word on the inhibition: it is how much of the control response was suppressed. Read a low inhibition as a response near the control. `CC[C@@H](C)[C@H](NC(=O)[C@H](Cc1c[nH]cn1)NC(=O)CCc1ccccc1)C(N)=O` displayed an inhibition of 74%. For `CCC(C)C[C@H](NC(=O)CCc1ccccc1)C(=O)N[C@@H](Cc1c[nH]cn1)C(N)=O` (stereo partly specified), the inhibition stood at 54%.

`CC[C@@H](C)[C@H](NC(=O)[C@H](CO)NC(=O)/C=C/c1cccnc1)C(N)=O` returned an inhibition of 10%. With `CC[C@@H](C)[C@H](NC(=O)[C@H](Cc1c[nH]cn1)NC(=O)CCc1ccccc1)C(=O)NCCOCCOCNC(=O)CCC(N)=O`, the inhibition turned out to be 0%. Still for that read-out and setting: the same measure for `CSCC[C@H](NC(=O)N1C(=O)OC[C@@H]1c1ccccc1)C(=O)N[C@@H](CCC(=O)O)C(N)=O`: 8%; for `N#Cc1ccc(C[C@H](NC(=O)c2ccc(-c3ccccc3)cc2)C(=O)NC2(C(N)=O)CCC(O)CC2)cc1` (stereo partly specified): 0%; for `NC(=O)[C@H](Cc1cccc(C(=O)c2ccccc2)c1)NC(=O)[C@H](Cc1ccccc1)NC(=O)COCC(=O)O`: 4%. Compound `NC(=O)C[C@H](NC(=O)CCc1ccccc1)C(=O)N[C@@H](Cc1c[nH]cn1)C(N)=O` (Hydrocinnamoyl-Asn-His-NH2) registered an inhibition of 42%.

Take `CC(C)C[C@H](NC(=O)[C@H](Cc1c[nH]cn1)NC(=O)CCc1ccccc1)C(N)=O` (Hydrocinnamoyl-His-Leu-NH2): the inhibition amounted to 57%. With `NCCCC[C@H](NC(=O)[C@H](Cc1c[nH]cn1)NC(=O)CCc1ccccc1)C(N)=O` (Hydrocinnamoyl-His-Lys-NH2), the inhibition is 40%. On the same count and under the same terms, the same measure for `NC(=O)[C@H](Cc1cccs1)NC(=O)[C@H](Cc1c[nH]cn1)NC(=O)CCc1ccccc1` (Hydrocinnamoyl-His-[2Thi]-NH2): 68%.

In the case of `NCCC[C@H](NC(=O)[C@H](Cc1c[nH]cn1)NC(=O)CCc1ccccc1)C(N)=O` (Hydrocinnamoyl-His-[Orn]-NH2), the inhibition stood at 49%. Compound `NC(=O)[C@H](CCc1ccccc1)NC(=O)[C@H](Cc1c[nH]cn1)NC(=O)CCc1ccccc1` (Hydrocinnamoyl-His-[hPhe]-NH2) showed an inhibition of 70%. In turn, `N#Cc1ccc(C[C@H](NC(=O)CCc2ccccc2)C(=O)N[C@@H](Cc2c[nH]cn2)C(N)=O)cc1` (Hydrocinnamoyl-[Phe(4-CN)]-His-NH2) yielded an inhibition of 72%.

The next assay has as its target T2, Serine racemase (Homo sapiens, UniProt Q9GZT4).
T2 sequence (Q9GZT4 whole entry): T1 sequence (whole entry)
The assay is described as follows: Inhibition of human serine racemase. The procedure, abridged: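 His-tagged hSR expressed in E. coli BL21 and Ni-NTA purified. Combined racemization plus elimination rate coupled via DAAO and LDH; NADH decrease read at 340 nm. Mix: 200 mM TEA·HCl, 150 mM KCl, 50 µM PLP, 5 mM MgCl2, 2.5 mM ATP, 10 mM DTT, 0.3 mM NADH. Varied L-serine against fixed inhibitor levels (0–2 mM), 40 min preincubation. KI obtained by global fit of data.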
As usually defined, the Ki is a measure of affinity in units of concentration, obtained from inhibition or displacement. Low readings indicate higher affinity, high ones lower affinity. In the case of `CC[C@@H](C)[C@H](NC(=O)[C@H](Cc1c[nH]cn1)NC(=O)CCc1ccccc1)C(N)=O`, the Ki was determined as 610 µM. In turn, `NC(=O)[C@H](CCc1ccccc1)NC(=O)[C@H](Cc1cnc[nH]1)NC(=O)CCc1ccccc1` (Hydrocinnamoyl-His-[hPhe]-NH2) returned a Ki of 320 µM.
